{"source": "paper PMC9275543", "about": "(Chromatographia, 2022)", "key": {"ACE2 [1]": {"biological_target": "T1, ACE2 (Homo sapiens, UniProt Q9BYF1)", "T1 sequence (Q9BYF1 18-805)": "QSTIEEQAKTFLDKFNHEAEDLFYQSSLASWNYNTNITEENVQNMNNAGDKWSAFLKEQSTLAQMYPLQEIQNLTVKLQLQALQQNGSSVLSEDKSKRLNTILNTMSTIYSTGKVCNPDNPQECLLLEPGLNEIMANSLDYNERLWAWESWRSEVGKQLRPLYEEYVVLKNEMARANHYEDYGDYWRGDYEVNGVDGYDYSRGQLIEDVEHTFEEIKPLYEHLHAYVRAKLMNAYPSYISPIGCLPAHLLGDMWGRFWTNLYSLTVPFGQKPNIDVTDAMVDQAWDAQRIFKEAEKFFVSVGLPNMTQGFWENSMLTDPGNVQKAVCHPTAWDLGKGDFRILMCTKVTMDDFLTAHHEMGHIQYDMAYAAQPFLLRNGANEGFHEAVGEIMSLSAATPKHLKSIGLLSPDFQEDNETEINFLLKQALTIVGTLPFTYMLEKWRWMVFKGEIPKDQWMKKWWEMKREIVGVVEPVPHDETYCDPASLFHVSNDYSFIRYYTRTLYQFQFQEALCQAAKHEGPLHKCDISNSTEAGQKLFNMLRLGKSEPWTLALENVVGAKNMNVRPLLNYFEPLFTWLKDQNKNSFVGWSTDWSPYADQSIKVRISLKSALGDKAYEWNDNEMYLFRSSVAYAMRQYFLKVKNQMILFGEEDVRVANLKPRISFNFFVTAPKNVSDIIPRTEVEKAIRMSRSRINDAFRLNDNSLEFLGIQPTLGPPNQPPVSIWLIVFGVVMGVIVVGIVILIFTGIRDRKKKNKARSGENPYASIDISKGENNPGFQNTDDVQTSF", "settings": "cell chromatography; cited from earlier work"}, "[2]": {"assay": "Breakthrough on neutravidin control column", "assay_type": "binding", "settings": "5 μM; 25 μm i.d.; 30 nL/min; 25 °C; no ACE2 or Main pro", "in_short": "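Frontal analysis: free test compound or its PEG-dispersed oxidized multiwall carbon nanotube nanovector, each at 5 μM in 50 mM PBS pH 7.4, flushed successively through a neutravidin poly(GMA-co-EDMA) monolith capillary (40 mm, 25 μm i.d.) with no grafted receptor. Run at 30 nL min−1 and 25 °C with UV detection at 238 nm. Saturation plateau time tp is normalized to DMSO-derived dead time t0.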"}, "ACE2 [3]": {"biological_target": "T1, ACE2", "settings": "surface plasmon resonance; cited from earlier work"}, "[4]": {"biological_target": "angiotensin-converting enzyme 2 (ACE2) (Homo sapiens, UniProt Q9BYF1)", "sequence (Q9BYF1 18-805)": "as above", "assay": "Frontal analysis on the ACE2 affinity capillary column", "assay_type": "binding", "settings": "5 μM; 25 μm i.d., 40 mm; 30 nL/min; 25 °C"}, "ACE2 [5]": {"biological_target": "T1, ACE2", "assay": "Competition experiment with SARS-CoV-2 RBD on the ACE2 affinity column", "assay_type": "binding", "settings": "from competition with SARS-CoV-2 RBD"}, "[6]": {"biological_target": "SARS-CoV-2-Main protease (Main pro) (Severe acute respiratory syndrome coronavirus 2, UniProt P0DTD1)", "assay": "Normalized breakthrough curves on the Main pro affinity capillary column", "assay_type": "binding", "in_short": "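Recombinant biotinylated Main pro was loaded at 10 μM and 30 nL/min onto a neutravidin poly(GMA-co-EDMA) monolith capillary, immobilising about 1.60 pmol (n = 6). Free test compound and its PEG-dispersed oxidised MWCNT nanovector (5 μM) were flushed in 50 mM PBS pH 7.4. Reference columns were neutravidin-only and ACE2. UV was read at 238 nm. Breakthrough was normalised as outlet/inlet absorbance versus tp/t0, with t0 from DMSO.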"}}, "note": "Like-named read-outs stand apart in the source and are kept apart here."}
{"smiles": "CCN(CC)CCCC(C)Nc1ccnc2cc(Cl)ccc12", "note": "(stereo not shown) [Chloroquine, chloroquine]", "values": [{"measurement": "Kd", "setting": "ACE2 [1]", "value": 1.3, "unit": "µM"}]}
{"smiles": "C[C@@H]1C[C@H]2[C@@H]3CCC4=CC(=O)C=C[C@]4(C)[C@@]3(F)[C@@H](O)C[C@]2(C)[C@@]1(O)C(=O)CO", "note": "[Dexamethasone]", "values": [{"measurement": "normalized breakthrough time t/t0 on neutravidin control column", "setting": "[2]", "value": "~1"}, {"measurement": "Kd", "setting": "ACE2 [3]", "value": 9, "unit": "µM"}, {"measurement": "normalized breakthrough time on the ACE2 column", "setting": "[4]", "value": "above 1"}, {"measurement": "binding site on ACE2", "setting": "ACE2 [5]", "value": "bound on the orthosteric site of ACE2 with specific interaction"}, {"measurement": "Kd", "setting": "[6]", "value": "> 5", "unit": "µM"}, {"measurement": "normalized breakthrough time on the Main pro column", "setting": "[6]; 5 μM, 25 μm i.d., 40 mm, 30 nL/min, 25 °C", "value": "above 1"}]}
